What was measured:
[1] = molecular target: T1, Bromodomain-containing protein 1 (Homo sapiens, UniProt O95696); assay: Inhibition of human His tagged BRPF2 incubated for 30 mins followed by addition of biotinylated peptide and further incubation for 30 mins measured by AlphaScreen assay
T1 sequence (O95696 whole entry): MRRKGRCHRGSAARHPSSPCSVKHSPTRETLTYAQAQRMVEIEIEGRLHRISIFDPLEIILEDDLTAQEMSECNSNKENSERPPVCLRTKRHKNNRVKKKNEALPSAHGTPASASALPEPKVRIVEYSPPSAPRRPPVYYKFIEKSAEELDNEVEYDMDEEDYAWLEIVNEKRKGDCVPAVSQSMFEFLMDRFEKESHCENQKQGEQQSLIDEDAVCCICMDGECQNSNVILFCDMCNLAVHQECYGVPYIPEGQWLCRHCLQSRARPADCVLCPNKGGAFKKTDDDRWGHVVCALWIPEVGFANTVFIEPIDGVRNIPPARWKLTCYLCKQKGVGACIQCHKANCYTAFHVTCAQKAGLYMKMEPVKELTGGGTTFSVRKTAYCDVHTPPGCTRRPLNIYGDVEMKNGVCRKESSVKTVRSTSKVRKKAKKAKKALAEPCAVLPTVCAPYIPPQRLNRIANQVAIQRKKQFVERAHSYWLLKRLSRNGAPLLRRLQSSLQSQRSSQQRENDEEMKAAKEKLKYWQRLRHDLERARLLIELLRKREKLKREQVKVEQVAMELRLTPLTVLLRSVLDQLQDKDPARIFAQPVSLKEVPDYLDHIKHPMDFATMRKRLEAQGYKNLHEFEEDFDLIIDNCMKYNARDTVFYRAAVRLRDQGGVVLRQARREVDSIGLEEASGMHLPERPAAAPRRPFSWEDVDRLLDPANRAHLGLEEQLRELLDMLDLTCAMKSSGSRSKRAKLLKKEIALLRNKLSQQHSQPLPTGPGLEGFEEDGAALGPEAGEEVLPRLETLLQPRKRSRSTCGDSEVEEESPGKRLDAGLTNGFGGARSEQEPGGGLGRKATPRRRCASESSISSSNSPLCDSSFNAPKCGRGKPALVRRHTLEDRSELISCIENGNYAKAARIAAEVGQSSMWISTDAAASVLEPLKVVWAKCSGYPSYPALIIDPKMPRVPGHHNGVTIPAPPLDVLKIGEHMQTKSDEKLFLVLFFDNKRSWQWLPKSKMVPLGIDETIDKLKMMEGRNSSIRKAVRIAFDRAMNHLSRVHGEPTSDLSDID

Peregrin = molecular target: T2, Peregrin (Homo sapiens, UniProt P55201); assay: Binding affinity to human BRPF1 by isothermal titration calorimetry
T2 sequence (P55201 whole entry): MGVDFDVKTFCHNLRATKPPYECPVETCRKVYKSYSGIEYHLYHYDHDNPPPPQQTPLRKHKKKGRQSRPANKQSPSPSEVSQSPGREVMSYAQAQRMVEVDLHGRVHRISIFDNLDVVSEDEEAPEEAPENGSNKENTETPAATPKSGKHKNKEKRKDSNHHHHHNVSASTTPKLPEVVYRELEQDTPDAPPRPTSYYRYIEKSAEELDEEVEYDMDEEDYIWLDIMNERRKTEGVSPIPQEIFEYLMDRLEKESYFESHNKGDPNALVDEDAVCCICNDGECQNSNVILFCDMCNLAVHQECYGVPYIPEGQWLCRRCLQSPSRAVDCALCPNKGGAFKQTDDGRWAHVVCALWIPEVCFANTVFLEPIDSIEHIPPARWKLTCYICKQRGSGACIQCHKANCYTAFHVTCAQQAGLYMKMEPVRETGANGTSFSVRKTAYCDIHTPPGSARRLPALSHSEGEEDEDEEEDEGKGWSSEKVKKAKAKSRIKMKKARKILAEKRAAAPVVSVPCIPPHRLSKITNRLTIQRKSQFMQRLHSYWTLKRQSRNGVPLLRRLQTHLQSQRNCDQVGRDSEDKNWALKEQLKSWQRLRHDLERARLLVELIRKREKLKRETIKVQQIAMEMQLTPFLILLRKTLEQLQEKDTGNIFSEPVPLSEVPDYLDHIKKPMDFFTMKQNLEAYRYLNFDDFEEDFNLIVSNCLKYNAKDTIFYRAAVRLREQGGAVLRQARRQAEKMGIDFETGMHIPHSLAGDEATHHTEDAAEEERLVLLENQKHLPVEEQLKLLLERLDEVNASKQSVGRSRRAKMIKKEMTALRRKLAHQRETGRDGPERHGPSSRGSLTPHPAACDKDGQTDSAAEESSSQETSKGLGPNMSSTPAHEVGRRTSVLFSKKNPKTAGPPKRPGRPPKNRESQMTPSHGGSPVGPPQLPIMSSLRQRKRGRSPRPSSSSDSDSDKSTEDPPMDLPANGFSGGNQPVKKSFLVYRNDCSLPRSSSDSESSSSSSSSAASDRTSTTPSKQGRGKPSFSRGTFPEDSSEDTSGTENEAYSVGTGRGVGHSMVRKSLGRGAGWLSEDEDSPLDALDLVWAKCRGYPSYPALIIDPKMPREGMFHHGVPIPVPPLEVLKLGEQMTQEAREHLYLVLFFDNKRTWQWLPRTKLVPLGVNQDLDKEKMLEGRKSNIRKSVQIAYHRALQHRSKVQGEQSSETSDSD
Method in brief: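 Titration of compound into BRPF1 bromodomain; binding heats recorded per injection, normalized enthalpies fitted by nonlinear least squares to a single-binding-site model to give KD, ΔH and TΔS.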

THP-1 = assay: Growth inhibition of human THP1 cells after 72 hrs; format: functional; details: THP-1, 72 h
AGS = assay: Growth inhibition of human AGS cells after 72 hrs; format: functional
[2] = Elimination half life in CD-1 mouse plasma at 1 mg/kg, iv administered as bolus; format: ADME, organism-based; details: read-out: beta t1/2 (converted)
Method in brief: (§1)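 Female CD-1 mice (n = 3), single dosing: intravenous 1.0 mg/kg, or oral 3.0 mg/kg given as a suspension. Blood levels were followed over time to derive clearance, volume of distribution, elimination half-life, Cmax, Tmax, AUC0−∞, oral bioavailability and fraction absorbed.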

[3] = AUC (0 to infinity) in CD-1 mouse blood at 3 mg/kg, po; format: ADME, organism-based; design: dose 3 mg/kg, time infinity, route oral; details: whole blood; method in brief: as §1
[4] = molecular target: Chromatin remodeling regulator CECR2 (Homo sapiens, UniProt Q9BXF3); assay: Inhibition of human CECR2 expressed in Escherichia coli BL21 after 1 hr by BROMOscan assay
Chromatin remodeling regulator CECR2, sequence (Q9BXF3 whole entry): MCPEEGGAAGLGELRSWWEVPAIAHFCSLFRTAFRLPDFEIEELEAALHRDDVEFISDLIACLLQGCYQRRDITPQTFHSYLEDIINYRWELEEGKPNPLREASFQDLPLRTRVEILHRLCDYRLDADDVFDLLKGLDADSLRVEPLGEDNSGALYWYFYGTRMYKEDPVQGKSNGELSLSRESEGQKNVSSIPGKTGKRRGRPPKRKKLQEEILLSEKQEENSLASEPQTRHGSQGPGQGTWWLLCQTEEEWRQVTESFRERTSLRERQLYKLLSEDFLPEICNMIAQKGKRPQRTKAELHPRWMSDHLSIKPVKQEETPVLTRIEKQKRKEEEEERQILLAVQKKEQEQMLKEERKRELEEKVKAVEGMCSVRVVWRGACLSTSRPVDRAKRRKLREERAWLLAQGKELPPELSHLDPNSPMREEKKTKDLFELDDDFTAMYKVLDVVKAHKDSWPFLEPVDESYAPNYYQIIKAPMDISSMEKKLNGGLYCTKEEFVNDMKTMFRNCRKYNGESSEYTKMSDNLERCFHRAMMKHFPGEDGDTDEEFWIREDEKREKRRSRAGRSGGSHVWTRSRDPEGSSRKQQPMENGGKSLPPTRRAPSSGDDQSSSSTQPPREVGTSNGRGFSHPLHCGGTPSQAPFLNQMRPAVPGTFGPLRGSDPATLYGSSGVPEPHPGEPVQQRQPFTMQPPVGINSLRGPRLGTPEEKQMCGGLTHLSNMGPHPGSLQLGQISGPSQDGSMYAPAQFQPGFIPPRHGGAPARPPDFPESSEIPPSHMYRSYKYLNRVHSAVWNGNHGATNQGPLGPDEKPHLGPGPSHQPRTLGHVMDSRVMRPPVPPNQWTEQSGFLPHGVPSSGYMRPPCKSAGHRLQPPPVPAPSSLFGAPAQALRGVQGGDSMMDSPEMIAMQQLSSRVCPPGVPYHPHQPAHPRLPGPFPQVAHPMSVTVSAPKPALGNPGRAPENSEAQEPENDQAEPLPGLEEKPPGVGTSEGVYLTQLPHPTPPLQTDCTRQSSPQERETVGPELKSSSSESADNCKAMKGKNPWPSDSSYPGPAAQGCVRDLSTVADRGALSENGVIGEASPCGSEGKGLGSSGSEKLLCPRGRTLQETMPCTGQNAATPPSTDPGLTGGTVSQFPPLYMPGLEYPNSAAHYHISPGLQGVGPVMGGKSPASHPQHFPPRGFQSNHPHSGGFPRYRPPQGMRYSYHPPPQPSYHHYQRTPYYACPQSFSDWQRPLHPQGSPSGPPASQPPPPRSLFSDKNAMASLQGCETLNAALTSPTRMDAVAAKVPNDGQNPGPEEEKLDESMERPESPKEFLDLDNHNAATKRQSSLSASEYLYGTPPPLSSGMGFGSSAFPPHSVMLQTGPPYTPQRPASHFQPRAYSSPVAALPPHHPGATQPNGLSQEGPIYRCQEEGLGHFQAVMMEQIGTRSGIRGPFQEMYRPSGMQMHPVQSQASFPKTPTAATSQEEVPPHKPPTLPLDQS

IC50 [1] [µM]	Kd (Peregrin) [µM]	GI50 (THP-1) [µM]	GI50 (AGS) [µM]	half-life [2] [h]	AUC(0-inf) [3] [ng·h/mL]	IC50 [4] [µM]	SMILES
0.76	0.04	5.7	1 to 10	2	5700		Cc1cc2cc(NS(=O)(=O)c3ccc(C#N)cc3)ccc2n(C)c1=O
						> 100	CCc1cc2cc(NS(=O)(=O)c3ccc(C#N)cc3)ccc2n(CC)c1=O
